Source: ChEMBL document CHEMBL1287654, “Anticancer activity of N-bis(trifluoromethyl)alkyl-N'-(polychlorophenyl) and N'-(1,2,4-triazolyl) ureas” (2010)

Tests used:
Assay type in all cases: functional
MOLT-4 = assay: Growth inhibition of human MOLT4 cells after 48 hrs by sulforhodamine B assay; settings: MOLT-4, 48 h
Method in brief: (§1)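 NCI 60-cell-line main test over a five-log dose range. GI50 is the molar concentration giving half-growth inhibition, reported as log molar. Subpanel values are median GI50 across that subpanel's lines. Where 50% inhibition was not reached within the tested interval, the highest tested concentration was used.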

SR = assay: Growth inhibition of human SR cells after 48 hrs by sulforhodamine B assay
Method in brief: (§2)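 NCI 60-cell-line main screen across nine tumor types, with five log dose range per compound. GI50 is the molar concentration giving half growth inhibition, reported as the log of the molar concentration that inhibits 50% net cell growth.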

A549 = assay: Growth inhibition of human A549 cells after 48 hrs by sulforhodamine B assay; settings: A549, 48 h; method in brief: as §1
HOP-92 = assay: Growth inhibition of human HOP92 cells after 48 hrs by sulforhodamine B assay; settings: HOP-92, 48 h; method in brief: as §1
NCI-H226 = assay: Growth inhibition of human NCI-H226 cells after 48 hrs by sulforhodamine B assay; settings: NCI-H226, 48 h; method in brief: as §1
NCI-H460 = assay: Growth inhibition of human NCI-H460 cells after 48 hrs by sulforhodamine B assay; settings: NCI-H460, 48 h; method in brief: as §1
NCI-H522 = assay: Growth inhibition of human NCI-H522 cells after 48 hrs by sulforhodamine B assay; settings: NCI-H522, 48 h; method in brief: as §1
COLO 205 = assay: Growth inhibition of human COLO205 cells after 48 hrs by sulforhodamine B assay; settings: COLO 205, 48 h; method in brief: as §1
HCC 2998 = assay: Growth inhibition of human HCC2998 cells after 48 hrs by sulforhodamine B assay; settings: HCC 2998, 48 h; method in brief: as §1
HCT-116 = assay: Growth inhibition of human HCT116 cells after 48 hrs by sulforhodamine B assay; settings: HCT-116, 48 h; method in brief: as §1
HT-29 = assay: Growth inhibition of human HT-29 cells after 48 hrs by sulforhodamine B assay; settings: HT-29, 48 h; method in brief: as §1
KM12 = assay: Growth inhibition of human KM12 cells after 48 hrs by sulforhodamine B assay; settings: KM12, 48 h; method in brief: as §1
SW-620 = assay: Growth inhibition of human SW620 cells after 48 hrs by sulforhodamine B assay; settings: SW-620, 48 h; method in brief: as §2
SF-268 [1] = assay: Growth inhibition of human SF268 cells after 48 hrs by sulforhodamine B assay; settings: SF-268, 48 h; method in brief: as §1
SF-539 = assay: Growth inhibition of human SF539 cells after 48 hrs by sulforhodamine B assay; settings: SF-539, 48 h; method in brief: as §1
SNB-19 = assay: Growth inhibition of human SNB19 cells after 48 hrs by sulforhodamine B assay; settings: SNB-19, 48 h; method in brief: as §2
SNB-75 = assay: Growth inhibition of human SNB75 cells after 48 hrs by sulforhodamine B assay; settings: SNB-75, 48 h; method in brief: as §2
LOX IMVI = assay: Growth inhibition of human LOXIMVI cells after 48 hrs by sulforhodamine B assay; method in brief: as §1
Malme-3M = assay: Growth inhibition of human MALME-3M cells after 48 hrs by sulforhodamine B assay; method in brief: as §1
M14 = assay: Growth inhibition of human M14 cells after 48 hrs by sulforhodamine B assay; settings: M14, 48 h; method in brief: as §1
SK-MEL-2 = assay: Growth inhibition of human SK-MEL-2 cells after 48 hrs by sulforhodamine B assay; settings: SK-MEL-2, 48 h; method in brief: as §1
SK-MEL-28 = assay: Growth inhibition of human SK-MEL-28 cells after 48 hrs by sulforhodamine B assay; settings: SK-MEL-28, 48 h; method in brief: as §1
SK-MEL-5 = assay: Growth inhibition of human SK-MEL-5 cells after 48 hrs by sulforhodamine B assay; settings: SK-MEL-5, 48 h; method in brief: as §1
UACC-257 = assay: Growth inhibition of human UACC257 cells after 48 hrs by sulforhodamine B assay; settings: UACC-257, 48 h; method in brief: as §2
UACC-62 = assay: Growth inhibition of human UACC62 cells after 48 hrs by sulforhodamine B assay; settings: UACC-62, 48 h; method in brief: as §2
OVCAR-4 = assay: Growth inhibition of human OVCAR4 cells after 48 hrs by sulforhodamine B assay; settings: OVCAR-4, 48 h; method in brief: as §1
OVCAR-5 = assay: Growth inhibition of human OVCAR5 cells after 48 hrs by sulforhodamine B assay; settings: OVCAR-5, 48 h; method in brief: as §1
SK-OV-3 = assay: Growth inhibition of human SKOV3 cells after 48 hrs by sulforhodamine B assay; settings: SK-OV-3, 48 h; method in brief: as §1
786-0 = assay: Growth inhibition of human 786-0 cells after 48 hrs by sulforhodamine B assay; settings: 786-0, 48 h; method in brief: as §1
CAKI-1 = assay: Growth inhibition of human Caki1 cells after 48 hrs by sulforhodamine B assay; settings: CAKI-1, 48 h; method in brief: as §1
RXF 393 = assay: Growth inhibition of human RXF393 cells after 48 hrs by sulforhodamine B assay; settings: RXF 393, 48 h; method in brief: as §1
SN12C = assay: Growth inhibition of human SN12C cells after 48 hrs by sulforhodamine B assay; method in brief: as §2
UO-31 = assay: Growth inhibition of human UO31 cells after 48 hrs by sulforhodamine B assay; settings: UO-31, 48 h; method in brief: as §2
DU-145 = assay: Growth inhibition of human DU145 cells after 48 hrs by sulforhodamine B assay; settings: DU-145, 48 h; method in brief: as §1
MCF7 = assay: Growth inhibition of human MCF7 cells after 48 hrs by sulforhodamine B assay; settings: MCF7, 48 h; method in brief: as §1
NCI/ADR-RES = assay: Growth inhibition of human NCI/ADR-RES cells after 48 hrs by sulforhodamine B assay; method in brief: as §1
MDA-MB-231 = assay: Growth inhibition of human MDA-MB-231 cells after 48 hrs by sulforhodamine B assay; settings: MDA-MB-231, 48 h; method in brief: as §1
[2] = Growth inhibition of human Hs 578T cells after 48 hrs by sulforhodamine B assay; method in brief: as §1
MDA-N = assay: Growth inhibition of human MDA-N cells after 48 hrs by sulforhodamine B assay; method in brief: as §1
SF-268 [3] = assay: Growth inhibition of human SF268 cells assessed as cell growth at 100 uM after 48 hrs by sulforhodamine B assay relative to control; settings: SF-268, 48 h, read-out: Activity
Method in brief: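 One-dose pre-test on MCF7, NCI-H460 and SF-268. Cells were inoculated and pre-incubated on a microtiter plate, then given a single 10^-4 M dose and incubated 48 h. Growth was read spectrophotometrically and expressed as percent of untreated control cells; negative values indicate cell kill.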

[4] = Growth inhibition of human leukemia cell after 48 hrs by sulforhodamine B assay
Method in brief: (§3)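 Subpanel median growth inhibitory concentration: the average sensitivity of each tumor-type subpanel of the NCI 60-cell-line panel, derived from per-cell-line GI50 values. GI50 values came from a five log dose range and are expressed as log molar concentration for 50% net growth inhibition.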

[5] = Growth inhibition of human non-small lung cancer cell after 48 hrs by sulforhodamine B assay; settings: Cancer cell lines; method in brief: as §3
[6] = Growth inhibition of human renal cancer cell after 48 hrs by sulforhodamine B assay; settings: Cancer cell lines; method in brief: as §3
[7] = Growth inhibition of human prostate cancer cell after 48 hrs by sulforhodamine B assay; settings: Cancer cell lines; method in brief: as §3

CCC(NC(=O)Nc1cc(Cl)ccc1Cl)(C(F)(F)F)C(F)(F)F
GI50 (MOLT-4): 3.72 µM
GI50 (SR): 3.39 µM
GI50 (A549): 3.47 µM
GI50 (HOP-92): 4.68 µM
GI50 (NCI-H226): 6.17 µM
GI50 (NCI-H460): 2.19 µM
GI50 (NCI-H522): 2.82 µM
GI50 (COLO 205): 1.82 µM
GI50 (HCC 2998): 1.15 µM
GI50 (HCT-116): 3.24 µM
GI50 (HT-29): 3.31 µM
GI50 (KM12): 4.07 µM
GI50 (SW-620): 5.25 µM
GI50 (SF-268 [1]): 4.79 µM
GI50 (SF-539): 9.55 µM
GI50 (SNB-19): 4.68 µM
GI50 (SNB-75): 3.63 µM
GI50 (LOX IMVI): 4.07 µM
GI50 (Malme-3M): 8.13 µM
GI50 (M14): 5.13 µM
GI50 (SK-MEL-2): 2.19 µM
GI50 (SK-MEL-28): 12 µM
GI50 (SK-MEL-5): 6.61 µM
GI50 (UACC-257): 4.79 µM
GI50 (UACC-62): 4.17 µM
GI50 (OVCAR-4): 5.62 µM
GI50 (OVCAR-5): 4.79 µM
GI50 (SK-OV-3): 10.7 µM
GI50 (786-0): 4.37 µM
GI50 (CAKI-1): 4.57 µM
GI50 (RXF 393): 10 µM
GI50 (SN12C): 2.82 µM
GI50 (UO-31): 2.63 µM
GI50 (DU-145): 4.68 µM
GI50 (MCF7): 7.24 µM
GI50 (NCI/ADR-RES): 4.17 µM
GI50 (MDA-MB-231): 3.31 µM
GI50 [2]: 5.25 µM
GI50 (MDA-N): 4.17 µM
growth at 100 µM (SF-268 [3]): -99%
GI50 [4]: 3.8 µM
GI50 [5]: 3.72 µM
GI50 [6]: 3.89 µM
GI50 [7]: 3.16 µM

CC(NC(=O)Nc1cc(Cl)ccc1Cl)(C(F)(F)F)C(F)(F)F
GI50 (MOLT-4): 9.55 µM
GI50 (SR): 7.41 µM
GI50 (A549): 5.62 µM
GI50 (HOP-92): 6.92 µM
GI50 (NCI-H226): 19.5 µM
GI50 (NCI-H460): 5.75 µM
GI50 (NCI-H522): 3.09 µM
GI50 (COLO 205): 4.17 µM
GI50 (HCC 2998): 3.8 µM
GI50 (HCT-116): 4.9 µM
GI50 (HT-29): 3.72 µM
GI50 (KM12): 4.37 µM
GI50 (SW-620): > 100 µM
GI50 (SF-268 [1]): 72.4 µM
GI50 (SF-539): 30.2 µM
GI50 (SNB-19): > 100 µM
GI50 (SNB-75): 4.07 µM
GI50 (LOX IMVI): 7.76 µM
GI50 (Malme-3M): 17.8 µM
GI50 (M14): > 100 µM
GI50 (SK-MEL-2): 12.3 µM
GI50 (SK-MEL-28): > 100 µM
GI50 (SK-MEL-5): 25.1 µM
GI50 (UACC-257): 75.9 µM
GI50 (UACC-62): > 100 µM
GI50 (OVCAR-4): 10.7 µM
GI50 (OVCAR-5): > 100 µM
GI50 (SK-OV-3): > 100 µM
GI50 (786-0): 9.77 µM
GI50 (CAKI-1): 19.1 µM
GI50 (RXF 393): 77.6 µM
GI50 (SN12C): 8.71 µM
GI50 (UO-31): 2.4 µM
GI50 (DU-145): 9.55 µM
GI50 (MCF7): 11.7 µM
GI50 (NCI/ADR-RES): 5.89 µM
GI50 (MDA-MB-231): 30.2 µM
GI50 [2]: 3.16 µM
GI50 (MDA-N): > 100 µM
growth at 100 µM (SF-268 [3]): 50%
GI50 [4]: 9.12 µM
GI50 [5]: 9.77 µM
GI50 [6]: 15.1 µM
GI50 [7]: 5.75 µM
